Data: publication PMC3496770 (Journal of chromatography. A, 2012)

What was measured:
[1] = Determination of log Ppw and pKa by polymer film; assay type: physicochemical; settings: both UHPLC and plate reader; p>0.05
Summary of the method: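 The solute, in 20 mM phosphate-citrate, 20 mM phosphate or TFA buffers (pH 0.9–10.0), was added over the films and shaken at 500 rpm, 25 °C, to equilibrium. The aqueous supernatant was quantified by C18 UHPLC or plate-reader UV at 343 nm. Dpw came from initial versus equilibrium aqueous concentration and phase ratio. Ppw and pKa were derived across pH. Duplicates, SEM.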

[2] = measured by this polymer-water method; cited from earlier work

Compound | Ppw− (conditional partition coefficient of the anionic form) [1] | log P [2]
CC1=CC(c2ccccc2)=NS(=O)(=O)N1 [2H-1,2,6-thiadiazine, 3-methyl-5-phenyl-, 1,1-dioxide] | statistically zero | –
Clc1ccc(COC(Cn2ccnc2)c2ccc(Cl)cc2Cl)cc1 (centres unmarked) [econazole] | – | 4.83
